Experimental data gathered from unrelated publications.
Lines come from different studies, so protocols differ.
MAP2K6: Dual specificity mitogen-activated protein kinase kinase 6 (MAP2K6, Homo sapiens, UniProt P52564)

| Compound | target | observed | mode | method | tested at | endpoint | result |
| --- | --- | --- | --- | --- | --- | --- | --- |
| CCCCN(CCCC)C(=O)CN1C[C@@H](c2cc(OC)c3c(c2)OCO3)[C@H](C(=O)O)[C@H]1CC(C)(C)CCC | MAP2K6 | cell-free assay |  | competition with immobilised ligand | 1 µM | remaining binding | 90.8% |
| COc1cc(Cl)c(C(=O)N[C@@H](CN[C@H]2CC[C@@H](N)CC2)Cc2ccc(C#N)cc2)cc1-c1ccc(CN[C@H](C)c2ccc(C)cc2)o1 | MAP2K6 | enzyme activity | inhibitor |  | 1 µM | remaining activity | 88% |
| N#CCCc1ccc2c(c1)-c1[nH]c3ccc([N+](=O)[O-])cc3c1CC(=O)N2 | MAP2K6 | cell-free assay |  |  | 0.5 µM | remaining signal | 97.2% |
| CNCc1ccccc1-c1csc([C@@H](C)Nc2nc(C)nc3cc(OC)c(OC)cc23)c1 | MAP2K6 | cell-free assay |  | competition with immobilised ligand | 1 µM | remaining binding | 86% |
| COc1cc2ncnc(Nc3ccc(Oc4ccccc4)c(C)c3C)c2cc1OC | MAP2K6 | enzyme activity | inhibitor |  | 1 µM | inhibition | 2% |
| CCCS(=O)(=O)Nc1ccc(F)c(C(=O)c2c[nH]c3ncc(-c4ccc(Cl)cc4)cc23)c1F | MAP2K6 | enzyme activity | inhibitor |  | 1 µM | inhibition | < 10% |
| Cc1nc(Cc2cccc(C(F)(F)F)c2)sc1-c1ccc(C(N)=O)nc1 | MAP2K6 | cell-free assay |  | competition with immobilised ligand | 1 µM | remaining binding | 69% |
| CN(C)C1CCN(CC#Cc2nn(C3CCCC3)c3nc(NCc4ccccc4)ncc23)C1 (stereo not shown) | MAP2K6 | enzyme activity | inhibitor | FRET | 1 µM | inhibition | 6% |
| COc1cc(Nc2cnc(C#N)c(O[C@H](C)CN(C)C)n2)ncc1-c1cnn(C)c1 | MAP2K6 | enzyme activity | inhibitor | radiometric | 1 µM | remaining activity | 71% |
| CC(C)(C)c1nc2c(s1)c1nc(N)ncc1c1ccc(NS(=O)(=O)c3c(F)cccc3F)c(F)c12 | Dual specificity mitogen-activated protein kinase kinase 6 (MAP2K6, Homo sapiens, UniProt P52564, S207D/T211D) | enzyme activity | inhibitor | radiometric | 1 µM | remaining activity | 70% |
| Cn1c2c(c3ccc(Cl)c(Cl)c31)C(C#N)C1(CCCCC1)NC2=O (racemic) | MAP2K6 | thermal stability |  | DSF | 10 µM | ΔTm | 0.2 °C |
| CNCc1ccc(-c2cc(-c3nc(-c4ccc(S(=O)(=O)C(C)C)cc4)cnc3N)on2)cc1 | MAP2K6 | enzyme activity | inhibitor |  | 2 µM | inhibition | 28% |
| CN1CC(Oc2cnc(C#N)cc2-c2ccn3nc(NC(=O)C4CC4)cc3c2)C1 | MAP2K6 | enzyme activity | inhibitor |  | 1 µM | inhibition | 21% |
| CO[C@@H](C)c1c(Nc2ccc([C@H](N(C)C(=O)C3CCS(=O)(=O)CC3)C(F)(F)F)cc2)cnc2cc(Cl)nn12 | MAP2K6 | cell-free assay |  | competition with immobilised ligand | 1 µM | remaining binding | 91% |
| CC(C)(O)[C@H]1CC[C@H](Nc2ccc3ncc(-c4cccc(C(F)(F)F)c4)n3n2)CC1 | MAP2K6 | enzyme activity | inhibitor |  | 1 µM | remaining activity | 90.6% |
| Cc1ccc(NC(=O)c2ccc(CN3CCN(C)CC3)cc2)cc1Nc1nc(-c2cccnc2)cs1 | MAP2K6 | cell-free assay |  |  | 0.5 µM | remaining signal | 96.5% |
| Cc1cc(-n2nc(Cc3cc(F)cc(C(F)(F)F)c3)nc2C)ccc1C(N)=O | MAP2K6 | cell-free assay |  | competition with immobilised ligand | 1 µM | remaining binding | 83% |

| Compound | target | observed | mode | method | tested at | endpoint | result |
| --- | --- | --- | --- | --- | --- | --- | --- |
| Cc1cnc(NC2CCOCC2)nc1-n1cnc(C(=O)NC(CN)c2cc(F)cc(Cl)c2)c1 (stereo not shown) | MAP2K6 | enzyme activity | inhibitor | radiometric | 1 µM | remaining activity | 96% |
| CCN(CC)CCNC(=O)c1c(C)[nH]c(/C=C2\C(=O)Nc3ccc(F)cc32)c1C | MAP2K6 | cell-free assay |  |  | 0.5 µM | remaining signal | 75.9% |
| Cn1c2c(c3ccc(Cl)c(Cl)c31)C(C#N)C1(CCNCC1)NC2=O (racemic) | MAP2K6 | thermal stability |  | DSF | 10 µM | ΔTm | 0.3 °C |
| CC[C@H](CO)Nc1nc(NCc2ccccc2)c2ncn(C(C)C)c2n1 | MAP2K6 | cell-free assay |  |  | 0.5 µM | remaining signal | 98.2% |
| CCCOc1ccc(OC)c(F)c1C(=O)c1ccc(C(=O)N[C@@H]2CNC[C@H]2NC(=O)c2ccc3[nH]ncc3c2)cc1 | MAP2K6 | enzyme activity | inhibitor |  | 10 µM | remaining activity | 103% |
| Cn1c2c(Cl)c(Cl)ccc2c2cn[nH]c(=O)c21 | MAP2K6 | thermal stability |  | DSF | 10 µM | ΔTm | 0.1 °C |
| FC(F)c1nc2ccccc2n1-c1nc(N2CCOCC2)nc(N2CCOCC2)n1 | MAP2K6 | enzyme activity | inhibitor |  | 10 µM | remaining activity | 83% |
| CNC(=O)c1cc(Oc2ccc(NC(=O)Nc3ccc(Cl)c(C(F)(F)F)c3)cc2)ccn1 | MAP2K6 | enzyme activity | inhibitor |  | 10 µM | inhibition | 99% |
| Cn1c2c(c3ccccc31)C(C#N)C(C)(C)NC2=O (stereo not shown) | MAP2K6 | thermal stability |  | DSF | 10 µM | ΔTm | 0 °C |
| C[C@@H]1CN(c2cc(-c3nn(C)c4ccc(OC5(C)CC5)cc34)ncn2)C[C@H](C)O1 | MAP2K6 | cell-free assay |  | competition with immobilised ligand | 1 µM | remaining binding | 89% |
| Cc1ccc(Nc2nccc(N(C)c3ccc4c(C)n(C)nc4c3)n2)cc1S(N)(=O)=O | MAP2K6 | enzyme activity | inhibitor |  | 0.3 µM | inhibition | -10% |
| CN(C)C(=O)Cn1cc(-c2nc([C@@](C)(c3ccc(-c4cnc(N)nc4)cc3)C3CC3)no2)cn1 | MAP2K6 | cell-free assay |  | competition with immobilised ligand | 1 µM | remaining binding | 100% |
| Cc1ccc(C(=O)Nc2ccc(CN3CCN(C)CC3)c(C(F)(F)F)c2)cc1C#Cc1cnc2cccnn12 | MAP2K6 | enzyme activity | inhibitor |  | 23.5 nM | remaining activity | 100% |
| O=C(Nc1cnn(-c2csc(C(=O)NC3COC3)c2)c1)Nc1c(F)cccc1Cl | MAP2K6 | enzyme activity | inhibitor |  | 5 µM | remaining activity | 94.4% |
| O=C(Nc1cnc(Oc2ccc(F)cc2)nc1)N1CCc2ncccc2[C@@H]1c1ccc(F)cc1 | MAP2K6 | cell-free assay |  | competition with immobilised ligand | 1 µM | remaining binding | 77% |
| COc1cc2ncnc(Nc3ccc(F)c(Cl)c3)c2cc1OCCCN1CCOCC1 | MAP2K6 | cell-free assay |  |  | 0.5 µM | remaining signal | 90.1% |
| Cn1c2c(c3ccc(Cl)c(Cl)c31)C(C#N)C1(CCOCC1)NC2=O (stereo not shown) | MAP2K6 | thermal stability |  | DSF | 10 µM | ΔTm | 0 °C |
